The values that follow come from ChEMBL document CHEMBL1130379, “3-[2-(Pyrrolidin-1-yl)ethyl]indoles and 3-[3-(piperidin-1-yl)propyl]indoles: agonists for the h5-HT1D receptor with high selectivity over the h5-HT1B subtype” (J Med Chem, 1997).

Assay [1] can be described thus: Percent efficacy relative to 5-HT. The assay is classed as functional. Summed up:
(§1)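 Agonist-induced [35S]GTPγS binding was measured in CHO cells stably transfected with human 5-HT1D receptors. The output was EC50 together with intrinsic efficacy, expressed as percent of the maximal 5-HT response.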

For assay [2], the target named is 5-hydroxytryptamine receptor 1B (Homo sapiens, UniProt P28222). The assay is described as follows: Binding affinity to human cloned 5-hydroxytryptamine 1B receptor in CHO cells by [3H]5-HT binding displacement. The assay is classed as cell-based.
Assay [3] concerns the target T1, 5-hydroxytryptamine receptor 1D (Homo sapiens, UniProt P28221). Put plainly: Binding affinity by displacement to human cloned 5-hydroxytryptamine 1D receptor in CHO cells by [3H]5-HT displacement. The assay is classed as cell-based. The gist of the method: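 Cloned human 5-HT1D receptors were stably expressed in CHO cells. Compounds displaced [3H]-5-HT, used at the receptor's KD, and IC50 was read from the displacement. Values are the mean of two independent determinations, each run in triplicate.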

Assay [4] addresses Serotonin 1 receptors; 5-HT1B & 5-HT1D (Homo sapiens) (UniProt P28222+P28221). The assay is described as follows: Binding selectivity for 5-HT 1D/1B receptors. The assay is classed as protein assay.
The target in assay [5] is T1, 5-hydroxytryptamine receptor 1D. The assay is described as follows: Measurement of agonist induced [35S]GTP-gamma-S, binding in CHO cells stably transfected with 5-hydroxytryptamine 1D receptor. The assay is classed as functional, cell-based. The gist of the method: as §1
In general terms: GTPγS is a poorly hydrolysed GTP analogue; its binding reports G protein activation.

A short description of assay [6]: efficacy relative to 5-HT. The assay is classed as functional. The gist of the method:
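Agonist-induced [35S]GTPγS binding in CHO cells stably transfected with human 5-HT1D receptors. Intrinsic efficacy is expressed as percent of the maximal 5-HT response.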

The structures appear in SMILES notation.

T1 sequence (P28221 whole entry): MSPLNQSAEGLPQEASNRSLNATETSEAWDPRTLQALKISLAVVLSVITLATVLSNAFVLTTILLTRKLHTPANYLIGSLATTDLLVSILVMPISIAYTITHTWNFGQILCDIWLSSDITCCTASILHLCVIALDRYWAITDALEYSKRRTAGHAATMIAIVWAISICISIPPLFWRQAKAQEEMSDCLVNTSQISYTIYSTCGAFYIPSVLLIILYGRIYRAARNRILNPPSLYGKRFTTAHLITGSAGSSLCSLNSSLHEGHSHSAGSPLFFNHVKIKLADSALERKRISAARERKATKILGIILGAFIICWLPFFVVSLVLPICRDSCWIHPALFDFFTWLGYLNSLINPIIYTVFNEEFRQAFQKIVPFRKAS
Chain of 5-hydroxytryptamine receptor 1B (P28222 whole entry): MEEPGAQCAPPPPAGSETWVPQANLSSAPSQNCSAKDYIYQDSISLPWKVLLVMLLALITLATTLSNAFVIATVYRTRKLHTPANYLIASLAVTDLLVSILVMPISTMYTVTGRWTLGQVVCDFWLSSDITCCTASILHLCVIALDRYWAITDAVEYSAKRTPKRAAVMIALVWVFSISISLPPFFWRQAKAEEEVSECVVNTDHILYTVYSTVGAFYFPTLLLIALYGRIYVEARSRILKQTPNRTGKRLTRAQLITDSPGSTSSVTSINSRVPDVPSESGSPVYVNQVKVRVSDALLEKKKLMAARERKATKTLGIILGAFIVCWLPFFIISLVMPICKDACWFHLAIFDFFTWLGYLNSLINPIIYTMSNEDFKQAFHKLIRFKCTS

The compound `CN(C)CCc1c[nH]c2ccc(Cn3cncn3)cc12` gave an Efficacy in assay [1] of 90%.

For the compound `CN(Cc1ccccc1)[C@@H]1CCN(CCc2c[nH]c3ccc(-n4cnnc4)cc23)C1`, the results for the IC50 in assay [2] and in assay [3] were 210 nM and 38 nM, respectively. For the same compound, the Selectivity ratio in assay [4] was 5.5.

Consider `CN(C)CCc1c[nH]c2ccc(-n3cnnc3)cc12`, for which the IC50 in assay [2] was determined as 1.4 nM; in assay [3], 0.3 nM. In addition, in assay [5], it took 0.45 nM to reach a half-maximal effect (EC50). In assay [1], this compound came in with an Efficacy of 117%. In assay [4], the Selectivity ratio is 4.7.

With `O=C(c1ccc(F)cc1)C1CCN(CCn2c(=O)[nH]c3ccccc3c2=O)CC1` [KETANSERIN], the IC50 in assay [2] stood at 6500 nM; in assay [3], 260 nM. Besides, in assay [4], the Selectivity ratio came to 25.

With `C[C@@H](NC1CCN(CCCc2c[nH]c3ccc(-n4cnnc4)cc23)CC1)c1ccccc1`, the IC50 in assay [2] came out at 35 nM; in assay [3], 0.35 nM. This compound also returned an EC50 in assay [5] of 1.5 nM. Also, the Efficacy in assay [1] was found to be 96%. Besides, in assay [4], the Selectivity ratio amounted to 100.

Turning to `c1cc2[nH]cc(CCCN3CCCCC3)c2cc1-n1cnnc1`, the half-maximal inhibitory concentration (IC50) in assay [2] amounted to 15 nM; in assay [3] it was 24 nM. Moreover, in assay [4], the Selectivity ratio was found to be 0.6.

For the compound `c1cc2[nH]cc(CCN3CCCC3)c2cc1-n1cnnc1`, the IC50 worked out at 30.2 nM in assay [2] and 3.4 nM in assay [3]. Besides, the concentration giving a half-maximal response (EC50) in assay [5] was 2.6 nM. The compound further yielded an Efficacy in assay [1] of 120%. Further, in assay [4], the Selectivity ratio is 9.

For the compound `CN(Cc1ccccc1)CC1CCN(CCCc2c[nH]c3ccc(-n4cnnc4)cc23)CC1`, the IC50 in assay [2] was found to be 28 nM; in assay [3] it was 0.95 nM. This compound gave an EC50 in assay [5] of 0.9 nM. The Efficacy in assay [1] was 93%. Besides, in assay [4], the Selectivity ratio is 29.

Take `c1ccc(CNC[C@@H]2CCN(CCc3c[nH]c4ccc(-n5cnnc5)cc34)C2)cc1`: the IC50 in assay [2] worked out at 47 nM; in assay [3], 0.5 nM. The same compound displayed an EC50 in assay [5] of 0.93 nM. The Efficacy in assay [1] is 100%. In addition, in assay [4], the Selectivity ratio was 94.

Regarding `CN(Cc1ccccc1)C[C@@H]1CCN(CCc2c[nH]c3ccc(-n4cnnc4)cc23)C1`, the results for the IC50 in assay [2] and in assay [3] were 33 nM and 0.7 nM, respectively. The EC50 in assay [5] turned out to be 1.6 nM. The same compound returned an Efficacy in assay [1] of 102%. In addition, the Selectivity ratio in assay [4] amounted to 47.

In assay [6], `CNS(=O)(=O)Cc1ccc2[nH]cc(CCN(C)C)c2c1` had an Efficacy of 100%.

Turning to `OC[C@H](NC1CCN(CCCc2c[nH]c3ccc(-n4cnnc4)cc23)CC1)c1ccc(F)cc1`, the IC50 in assay [2] was 185 nM; in assay [3], 0.9 nM. The response in assay [5] was half-maximal at 1.1 nM (EC50). The Efficacy in assay [1] worked out at 104%. Also, in assay [4], the Selectivity ratio was determined as 206.

Consider `c1ccc(CO[C@@H]2CCN(CCc3c[nH]c4ccc(-n5cnnc5)cc34)C2)cc1` (stereo in doubt; 4b) [listing 1 of 2 here], for which the IC50 in assay [2] is 146 nM; in assay [3], 6.3 nM. In assay [5], this compound had a half-maximal effective concentration (EC50) of 15 nM.

In turn, `c1ccc(CO[C@@H]2CCN(CCc3c[nH]c4ccc(-n5cnnc5)cc34)C2)cc1` (stereo in doubt; 4b) [listing 2 of 2 here] showed an Efficacy in assay [1] of 81%. Moreover, the Selectivity ratio in assay [4] was determined as 23.

With `c1ccc(CNC2CCN(CCCc3c[nH]c4ccc(-n5cnnc5)cc34)CC2)cc1`, the IC50 in assay [2] was determined as 125 nM; in assay [3], 4.8 nM. Besides, in assay [5], the midpoint of the response, the EC50, lay at 8 nM. In addition, the Efficacy in assay [1] is 76%. Further, in assay [4], the Selectivity ratio stood at 26.

For the compound `c1ccc(CO[C@@H]2CCN(CCc3c[nH]c4ccc(-n5cnnc5)cc34)C2)cc1` (stereo in doubt; 4c) [listing 1 of 2 here], the IC50 was 280 nM in assay [2] and 23 nM in assay [3]. The EC50 in assay [5] worked out at 33 nM.

For the compound `OC[C@H](NC1CCN(CCCc2c[nH]c3ccc(-n4cnnc4)cc23)CC1)c1ccccc1`, the figures for the IC50 in assay [2] and in assay [3] were 114 nM and 1.3 nM, respectively. Further, a half-maximal effect in assay [5] (EC50) was put at 1.8 nM. In assay [1], this compound came in with an Efficacy of 95%. In addition, in assay [4], the Selectivity ratio amounted to 88.

Turning to `CN(Cc1ccccc1)C1CCN(CCCc2c[nH]c3ccc(-n4cnnc4)cc23)CC1`, the IC50 in assay [2] is 145 nM; in assay [3], 2.2 nM. Also, in assay [5], the EC50 came out at 1.6 nM. Moreover, the Efficacy in assay [1] turned out to be 94%. Moreover, the Selectivity ratio in assay [4] came out at 66.

Regarding `c1cc2[nH]cc(CCN3CCCCC3)c2cc1-n1cnnc1`, the IC50 in assay [2] amounted to 568 nM; in assay [3], 200 nM. Further, in assay [4], the Selectivity ratio came to 3.

With `c1ccc(CNCC2CCN(CCc3c[nH]c4ccc(-n5cnnc5)cc34)C2)cc1` (single isomer, unassigned), the values for the IC50 in assay [2] and in assay [3] were 50 nM and 1.6 nM, respectively. In assay [5], this compound registered an EC50 of 4.1 nM. In assay [1], this compound gave an Efficacy of 102%. For the same compound, the Selectivity ratio in assay [4] was 31.

Regarding `c1ccc(COC[C@@H]2CCN(CCc3c[nH]c4ccc(-n5cnnc5)cc34)C2)cc1`, the IC50 was found to be 88 nM in assay [2] and 2.3 nM in assay [3]. In addition, in assay [5], the EC50 came out at 2.1 nM. The Efficacy in assay [1] is 68%. Moreover, the Selectivity ratio in assay [4] was found to be 38.

`c1ccc(CO[C@@H]2CCN(CCc3c[nH]c4ccc(-n5cnnc5)cc34)C2)cc1` (stereo in doubt; 4c) [listing 2 of 2 here] came in with an Efficacy in assay [1] of 84%. The Selectivity ratio in assay [4] is 12.

In general, IC50 refers to the concentration needed to halve the response being measured. Low readings indicate higher potency, high ones lower potency. The EC50 is the concentration at which the effect is half-maximal. The low end stands for a more potent agent, the high end for a less potent agent.
